According to PMC12541606 (Acta Pharmaceutica Sinica. B, 2025):
Numbered stars: 1 amine (or outer) side, 2 acyl side, 3 side chain; on linkers, the order of the positions; unused ones are H or OH. Bridge positions count the residues as written; N and C are the ends. Square brackets hold non-standard residues; d marks the D form. Peptide text beside a SMILES is read from it. I, II: the chains in the order shown. * marks the point of attachment. X1 = O=C([C@H](CCCCn1nnc2c1-c1ccccc1N([*:3])Cc1ccccc1-2)N[*:1])[*:2]; Dolaproine = CO[C@@H]([C@@H]1CCCN1)[C@@H](C)C(=O)O; Tyr(SO2F) = N[C@@H](Cc1ccc(OS(=O)(=O)F)cc1)C(=O)O; Dil = CC[C@H](C)[C@H](NC)[C@@H](CC(=O)O)OC; PABC = O=C(OCc1ccc(N[*:1])cc1)[*:2]; X2 = C[C@@H](N*)[C@@H](O)c1ccccc1; Cit = NC(=O)NCCC[C@H](N)C(=O)O; Suc = O=C(CCC(=O)[*:2])[*:1]; NMeV = CN[C@H](C(=O)O)C(C)C; AEEA = NCCOCCOCC(=O)O

Legend:
Assay type in all cases: cell-based
MDA-MB-468 cells = test: Cell viability test; conditions: 72 h, CCK-8
tubulin = test: Immunofluorescent imaging of tubulin organization; conditions: MDA-MB-468 cells, 0 to 10 μmol/L, 24 h
[1] = tested on: poly ADP-ribose polymerase (PARP); test: Western blotting of cleaved PARP; conditions: MDA-MB-468 cells, 24 h, 37 °C
Outline: (§1)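 MDA-MB-468 cells were seeded and grown 24 h at 37 °C, 5% CO2. PDC test compound was diluted from a 20 mmol/L stock to final 0, 0.1, 0.5, 1, 5 and 10 μmol/L and applied for 24 h. Cells were lysed in RIPA buffer with protease inhibitors and run on SDS-PAGE. Blots were probed for caspase-3, cleaved caspase-3, PARP and β-actin, detected by ECL and quantified by densitometry.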

caspase-3 = test: Western blotting of cleaved caspase-3; conditions: MDA-MB-468 cells, 24 h, 37 °C
Outline: as §1

Row | Structure (SMILES) | area under the dose-response curve (AUC) (MDA-MB-468 cells) | tubulin signal (in words) (tubulin) | cleavage product of PARP, fold relative to untreated controls [1] | cleavage product of caspase-3, fold relative to untreated controls (caspase-3)
1 | CC[C@H](C)[C@@H]([C@@H](CC(=O)N1CCC[C@H]1[C@H](OC)[C@@H](C)C(=O)N[C@H](C)[C@@H](O)c1ccccc1)OC)N(C)C(=O)[C@@H](NC(=O)[C@H](C(C)C)N(C)C(=O)OCc1ccc(NC(=O)[C@H](CCCNC(N)=O)NC(=O)[C@@H](NC(=O)CCC(=O)N2Cc3ccccc3-c3nnn(CCCC[C@H](NC(=O)COCCOCCNC(=O)COCCOCCNC(=O)[C@@H]4CSCC(=O)N[C@H](Cc5ccccc5)C(=O)N[C@@H](Cc5ccc(OS(=O)(=O)F)cc5)C(=O)N[C@@H](CC(N)=O)C(=O)N[C@@H](C)C(=O)N[C@@H](Cc5ccccc5)C(=O)N5CCC[C@H]5C(=O)N[C@@H](C(C)C)C(=O)N[C@@H](CCCNC(=N)N)C(=O)N[C@@H](Cc5ccc(O)cc5)C(=O)N[C@@H](CC(C)C)C(=O)N[C@@H](CCCCN)C(=O)N[C@@H](CCCCN)C(=O)N[C@@H](Cc5c[nH]c6ccccc56)C(=O)N4)C(N)=O)c3-c3ccccc32)C(C)C)cc1)C(C)C [CP-N1-MMAE] (I: {CH2CO}-[dF][Tyr(SO2F)]NAFPVRYLKKWC[AEEA][AEEA][X1]-NH2 / II: V[Cit][PABC][NMeV]V[Dil][Dolaproine]-X2; linker I:17-II:N via Suc; thioether I:N-I:14) | 173.3 | progressive, concentration-dependent reduction in tubulin signal | 1.5 fold | 5 fold
2 | CC[C@H](C)[C@@H]([C@@H](CC(=O)N1CCC[C@H]1[C@H](OC)[C@@H](C)C(=O)N[C@H](C)[C@@H](O)c1ccccc1)OC)N(C)C(=O)[C@@H](NC(=O)[C@H](C(C)C)N(C)C(=O)OCc1ccc(NC(=O)[C@H](CCCNC(N)=O)NC(=O)[C@@H](NC(=O)CCC(=O)N2Cc3ccccc3-c3nnn(CCCC[C@H](NC(=O)COCCOCCNC(=O)COCCOCCNC(=O)[C@@H]4CSCC(=O)N[C@H](Cc5ccccc5)C(=O)N[C@@H](Cc5ccc(OS(=O)(=O)F)cc5)C(=O)N[C@@H](CC(N)=O)C(=O)N[C@@H](C)C(=O)N[C@@H](Cc5ccccc5)C(=O)N5CCC[C@H]5C(=O)N[C@@H](C(C)C)C(=O)N[C@@H](CCCNC(=N)N)C(=O)N[C@@H](Cc5ccc(O)cc5)C(=O)N[C@@H](CC(C)C)C(=O)N[C@@H](CCCCN)C(=O)N[C@@H](CCCNC(=N)N)C(=O)N[C@@H](Cc5c[nH]c6ccccc56)C(=O)N4)C(N)=O)c3-c3ccccc32)C(C)C)cc1)C(C)C [CP-N9-MMAE] (I: {CH2CO}-[dF][Tyr(SO2F)]NAFPVRYLKRWC[AEEA][AEEA][X1]-NH2 / II: V[Cit][PABC][NMeV]V[Dil][Dolaproine]-X2; linker I:17-II:N via Suc; thioether I:N-I:14) | 215.2 | progressive, concentration-dependent reduction in tubulin signal | – | –
3 | CC[C@H](C)[C@@H]([C@@H](CC(=O)N1CCC[C@H]1[C@H](OC)[C@@H](C)C(=O)N[C@H](C)[C@@H](O)c1ccccc1)OC)N(C)C(=O)[C@@H](NC(=O)[C@H](C(C)C)N(C)C(=O)OCc1ccc(NC(=O)[C@H](CCCNC(N)=O)NC(=O)[C@@H](NC(=O)CCC(=O)N2Cc3ccccc3-c3nnn(CCCC[C@H](NC(=O)COCCOCCNC(=O)COCCOCCNC(=O)[C@@H]4CSCC(=O)N[C@H](Cc5ccccc5)C(=O)NCC(=O)N[C@@H](CC(=O)O)C(=O)N[C@@H](Cc5ccccc5)C(=O)N[C@@H]([C@@H](C)CC)C(=O)N[C@@H](CCCNC(=N)N)C(=O)N[C@@H](CCCNC(=N)N)C(=O)N[C@@H](CC(C)C)C(=O)N[C@@H](C(C)C)C(=O)N5CCC[C@H]5C(=O)N[C@@H](CCCNC(=N)N)C(=O)N[C@@H](CC(C)C)C(=O)N4)C(N)=O)c3-c3ccccc32)C(C)C)cc1)C(C)C [NP-N7-MMAE] (I: {CH2CO}-[dF]GDFIRRLVPRLC[AEEA][AEEA][X1]-NH2 / II: V[Cit][PABC][NMeV]V[Dil][Dolaproine]-X2; linker I:16-II:N via Suc; thioether I:N-I:13) | 433.7 | progressive, concentration-dependent reduction in tubulin signal | – | –
